One may read the IC50 as the concentration that gives 50% inhibition. The low end stands for inhibition by little substance, the high end for a need for much substance.

This note sets out measurements from ChEMBL document CHEMBL4118073, “Evaluation of the antidepressant therapeutic potential of isocyanine and pseudoisocyanine analogues of the organic cation decynium-22” (Eur J Med Chem, 2017).

The first data set deals with T1, alpha1 adrenoceptor (Mus musculus, UniProt P97714+P97717+P97718).
T1 sequence (P97714 whole entry): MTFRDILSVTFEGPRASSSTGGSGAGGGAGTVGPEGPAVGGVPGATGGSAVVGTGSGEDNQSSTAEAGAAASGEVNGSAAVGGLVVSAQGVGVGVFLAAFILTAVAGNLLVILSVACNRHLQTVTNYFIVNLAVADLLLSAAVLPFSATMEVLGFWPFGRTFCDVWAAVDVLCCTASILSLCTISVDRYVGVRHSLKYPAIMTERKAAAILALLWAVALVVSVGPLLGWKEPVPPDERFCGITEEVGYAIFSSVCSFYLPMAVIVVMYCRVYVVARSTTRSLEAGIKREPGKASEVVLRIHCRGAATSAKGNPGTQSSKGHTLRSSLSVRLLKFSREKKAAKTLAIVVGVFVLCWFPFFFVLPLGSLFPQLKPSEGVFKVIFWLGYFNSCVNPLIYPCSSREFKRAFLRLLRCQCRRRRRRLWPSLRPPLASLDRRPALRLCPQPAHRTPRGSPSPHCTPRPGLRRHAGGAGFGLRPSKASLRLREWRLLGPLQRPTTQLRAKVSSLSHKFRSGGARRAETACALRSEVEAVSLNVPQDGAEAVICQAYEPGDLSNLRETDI
T1 sequence (P97717 whole entry): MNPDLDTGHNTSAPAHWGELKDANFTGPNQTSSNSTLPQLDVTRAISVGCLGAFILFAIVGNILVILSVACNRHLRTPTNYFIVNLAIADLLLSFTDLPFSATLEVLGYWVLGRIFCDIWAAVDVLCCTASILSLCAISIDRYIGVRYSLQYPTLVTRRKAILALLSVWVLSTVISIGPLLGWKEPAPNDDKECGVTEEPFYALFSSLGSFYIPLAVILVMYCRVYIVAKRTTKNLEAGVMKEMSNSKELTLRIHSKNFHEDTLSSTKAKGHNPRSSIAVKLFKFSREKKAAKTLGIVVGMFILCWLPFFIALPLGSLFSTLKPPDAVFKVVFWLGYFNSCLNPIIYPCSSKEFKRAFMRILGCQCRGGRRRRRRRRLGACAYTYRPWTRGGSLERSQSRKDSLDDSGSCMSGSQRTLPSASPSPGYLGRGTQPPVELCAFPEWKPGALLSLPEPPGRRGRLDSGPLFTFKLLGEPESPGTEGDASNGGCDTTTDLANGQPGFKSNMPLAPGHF
T1 sequence (P97718 whole entry): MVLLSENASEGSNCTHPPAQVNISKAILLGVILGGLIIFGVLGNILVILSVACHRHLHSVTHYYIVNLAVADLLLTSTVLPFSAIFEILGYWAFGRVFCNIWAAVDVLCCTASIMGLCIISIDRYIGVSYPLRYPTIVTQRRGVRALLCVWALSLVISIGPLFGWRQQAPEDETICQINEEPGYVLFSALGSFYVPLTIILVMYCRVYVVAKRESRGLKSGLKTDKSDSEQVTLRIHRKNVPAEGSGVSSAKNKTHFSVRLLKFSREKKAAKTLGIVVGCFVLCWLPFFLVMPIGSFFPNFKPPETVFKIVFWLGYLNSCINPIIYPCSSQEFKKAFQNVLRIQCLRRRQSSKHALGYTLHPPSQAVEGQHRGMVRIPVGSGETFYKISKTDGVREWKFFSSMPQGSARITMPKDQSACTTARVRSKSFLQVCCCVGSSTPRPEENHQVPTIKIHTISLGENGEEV
Description: Displacement of [3H]prazosin from alpha1 adrenoceptor in C57BL/6 mouse hippocampal homogenates assessed as remaining receptor bound [3H]prazosin levels at 0.1 uM after 40 mins by liquid scintillation counting method relative to control. Conditions: probe [3H]prazosin, read-out: Activity. In short, it runs like this:
(§1)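 Mouse hippocampal homogenate incubated with 1.5 nM [³H]prazosin and competing ligand across a concentration series. Bound radioligand was expressed as displacement relative to control. IC₅₀ was obtained from non-linear regression fitting of concentration-effect curves, and curve fits were compared with tamsulosin.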
As for `Cc1ccnc2ccccc12`, the activity at 40 min, 0.1 µM is 2.7%.

Another data set concerns the target T2, Alpha-1 adrenergic receptor (Mus musculus, UniProt P97714+P97717+P97718).
T2 sequence (P97714 whole entry): T1 sequence (P97714 whole entry)
T2 sequence (P97717 whole entry): T1 sequence (P97717 whole entry)
T2 sequence (P97718 whole entry): T1 sequence (P97718 whole entry)
As to the kind of experiment: Displacement of [3H]prazosin from alpha1 adrenoceptor in C57BL/6 mouse hippocampal homogenates after 40 mins by liquid scintillation counting method.
Settings: not given
In short, it runs like this:
as §1
For orientation: Loss of bound radioactivity is the signal in a displacement assay; it reports binding, not function.
For the compound `CCN1/C(=C/c2ccc3cc(F)ccc3[n+]2CC)C=Cc2ccccc21.[I-]`, the IC50 is listed as 348 nM.

Compound `CCN1/C(=C/c2ccc3cc(Cl)ccc3[n+]2CC)C=Cc2ccccc21.[I-]` came in with an IC50 of 577 nM.

As for `CCOc1ccccc1OCCN[C@H](C)Cc1ccc(OC)c(S(N)(=O)=O)c1` [TAMSULOSIN], the IC50 is listed as 1.8 nM.

A further data set has as its target T1, alpha1 adrenoceptor. Description: Displacement of [3H]prazosin from alpha1 adrenoceptor in C57BL/6 mouse hippocampal homogenates assessed as remaining receptor bound [3H]prazosin levels at 10 uM after 40 mins by liquid scintillation counting method relative to control. Conditions: probe [3H]prazosin, read-out: Activity. The procedure, abridged: as §1
Turning to `Cc1ccnc2ccccc12`, the activity at 40 min, 10 µM was found to be 3%.

A further data set concerns Mus musculus. As to the kind of experiment: Anti-depressant-like activity in mouse assessed as time spent immobile at 0.1 mg/kg, ip administered 60 mins prior to testing measured for 6 mins by tail suspension test (reference value: 186.9 +/- 13.2 secs). The data set is classed as functional.
Settings: not given
For the compound `CCN1/C(=C/c2ccc3cc(F)ccc3[n+]2CC)C=Cc2ccccc21.[I-]`, the Time was 185.5 s.

On to `CCN1/C(=C/c2ccc3cc(Cl)ccc3[n+]2CC)C=Cc2ccccc21.[I-]`, for which the Time is recorded as 189.2 s.

Take `CN1/C(=C\c2cc[n+](C)c3ccccc23)C=Cc2ccccc21.O=C([O-])C(F)(F)F`: the Time was 200.8 s.

In a further data set the test system is Mus musculus. Description: Anti-depressant-like activity in mouse assessed as time spent immobile at 1 mg/kg, ip administered 60 mins prior to testing measured for 6 mins by tail suspension test (reference value: 186.9 +/- 13.2 secs). Format: functional.
Settings: not given
Regarding `CCN1/C(=C/c2ccc3cc(F)ccc3[n+]2CC)C=Cc2ccccc21.[I-]`, the Time stood at 198.1 s.

Turning to `CCN1/C(=C/c2ccc3cc(Cl)ccc3[n+]2CC)C=Cc2ccccc21.[I-]`, the Time turned out to be 189.3 s.

`CN1/C(=C\c2cc[n+](C)c3ccccc23)C=Cc2ccccc21.O=C([O-])C(F)(F)F`: the Time is listed as 165.3 s.

Another data set deals with T1, alpha1 adrenoceptor. Description: Displacement of [3H]prazosin from alpha1 adrenoceptor in C57BL/6 mouse hippocampal homogenates assessed as remaining receptor bound [3H]prazosin levels at 0.01 uM after 40 mins by liquid scintillation counting method relative to control. As to conditions: probe [3H]prazosin, read-out: Activity. In short, it runs like this:
as §1
Take `Cc1ccnc2ccccc12`: the activity at 40 min, 0.01 µM came out at 26.3%.

A further data set addresses T1, alpha1 adrenoceptor. Description: Displacement of [3H]prazosin from alpha1 adrenoceptor in C57BL/6 mouse hippocampal homogenates assessed as remaining receptor bound [3H]prazosin levels at 1 uM after 40 mins by liquid scintillation counting method relative to control. As to conditions: probe [3H]prazosin, read-out: Activity. The procedure, abridged:
as §1
As to `Cc1ccnc2ccccc12`, the activity at 40 min, 1 µM came out at 8.3%.

The next data set deals with Mus musculus. Description: Anti-depressant-like activity in mouse assessed as time spent immobile at 3.2 mg/kg, ip administered 60 mins prior to testing measured for 6 mins by tail suspension test (reference value: 186.9 +/- 13.2 secs). The data set is classed as functional.
Settings: not given
`CCN1/C(=C/c2ccc3cc(F)ccc3[n+]2CC)C=Cc2ccccc21.[I-]`: the Time stood at 113.5 s.

In the case of `CCN1/C(=C/c2ccc3cc(Cl)ccc3[n+]2CC)C=Cc2ccccc21.[I-]`, the Time is listed as 140.4 s.

`CN1/C(=C\c2cc[n+](C)c3ccccc23)C=Cc2ccccc21.O=C([O-])C(F)(F)F`: the Time came to 150 s.

The next data set concerns Mus musculus. As to the kind of experiment: Toxicity in mouse assessed as suppression of locomotion at 10 mg/kg, ip measured for 5 mins. The data set is classed as organism-based. As to conditions: in vivo.
Turning to `CCN1/C(=C/c2ccc3cc(F)ccc3[n+]2CC)C=Cc2ccccc21.[I-]`, the Activity entry is “Toxic”.

With `CCN1/C(=C/c2ccc3cc(Cl)ccc3[n+]2CC)C=Cc2ccccc21.[I-]`, the Activity entry was “Toxic”.

Consider `CN1/C(=C\c2cc[n+](C)c3ccccc23)C=Cc2ccccc21.O=C([O-])C(F)(F)F`, for which the Activity entry is “Toxic”.

The subject of a further data set is Mus musculus. Description: Toxicity in mouse assessed as mortality at 10 mg/kg, ip measured for 5 mins. As to conditions: in vivo. Format: organism-based. The procedure, abridged: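 Mice were given an intraperitoneal injection of the compound, with D-22 dosed over 0.01–10.0 mg/kg and analogues at equivalent doses. Each mouse was placed at once in an infrared beam-break activity chamber. Beam breaks were counted per 5 min period over a four-hour session, and deaths at the 10 mg/kg dose were recorded in the locomotor dose groups.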
Consider `CN1/C(=C\c2cc[n+](C)c3ccccc23)C=Cc2ccccc21.O=C([O-])C(F)(F)F`, for which the Activity entry is “Toxic”.

The subject of a further data set is Mus musculus. Description: Toxicity in mouse assessed as suppression of locomotion at 1 mg/kg, ip measured for 5 mins. Conditions: in vivo. The data set is classed as organism-based.
`CCN1/C(=C/c2ccc3cc(F)ccc3[n+]2CC)C=Cc2ccccc21.[I-]`: the Activity entry is recorded as “Non-Toxic”.

Regarding `CCN1/C(=C/c2ccc3cc(Cl)ccc3[n+]2CC)C=Cc2ccccc21.[I-]`, the Activity result is on record as “Non-Toxic”.

On to `CN1/C(=C\c2cc[n+](C)c3ccccc23)C=Cc2ccccc21.O=C([O-])C(F)(F)F`, for which the Activity entry is recorded as “Non-Toxic”.

The next data set concerns the target T1, alpha1 adrenoceptor. As to the kind of experiment: Displacement of [3H]prazosin from alpha1 adrenoceptor in C57BL/6 mouse hippocampal homogenates assessed as remaining receptor bound [3H]prazosin levels at 0.001 uM after 40 mins by liquid scintillation counting method relative to control. Conditions: probe [3H]prazosin, read-out: Activity. The procedure, abridged: as §1
For the compound `Cc1ccnc2ccccc12`, the activity at 40 min, 0.001 µM was 100%.

A further data set deals with T1, alpha1 adrenoceptor. As to the kind of experiment: Displacement of [3H]prazosin from alpha1 adrenoceptor in C57BL/6 mouse hippocampal homogenates assessed as remaining receptor bound [3H]prazosin levels at 100 uM after 40 mins by liquid scintillation counting method relative to control. As to conditions: probe [3H]prazosin, read-out: Activity. In short, it runs like this:
as §1
For `Cc1ccnc2ccccc12`, the activity at 40 min, 100 µM worked out at 0%.

The subject of another data set is Mus musculus. As to the kind of experiment: Toxicity in mouse assessed as suppression of locomotion at 0.1 mg/kg, ip measured for 5 mins. Format: organism-based. Conditions: in vivo.
Take `CCN1/C(=C/c2ccc3cc(F)ccc3[n+]2CC)C=Cc2ccccc21.[I-]`: the Activity result is “Non-Toxic”.

With `CCN1/C(=C/c2ccc3cc(Cl)ccc3[n+]2CC)C=Cc2ccccc21.[I-]`, the Activity entry is on record as “Non-Toxic”.

As for `CN1/C(=C\c2cc[n+](C)c3ccccc23)C=Cc2ccccc21.O=C([O-])C(F)(F)F`, the Activity entry was “Non-Toxic”.
